ERb coact inh: inhibitors of ERβ-SRC1 coactivator interaction, primary screen, biochemical, TR-FRET, ERβ LBD, SRC-1 peptide; hit rate 1.3% among 86,000; TR-FRET ER-beta LBD / SRC1-Cy5 peptide binding; receptor agonist-loaded with 1 µM estradiol; inhibition, % at 25.6 µM;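 active means compounds whose percent inhibition of the receptor-coactivator binding signal exceeds about 50% in the single-dose screen, limit read from the data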
SF1 activator: activators of human SF-1, primary screen, cell-based, CHO-K1, Gal4-SF-1 LBD, luciferase luminescence | hit rate 1.9% among 65,000 | AID 522, 2006 | activation, % at 10 µM | CHO-K1 Gal4-SF-1 LBD luciferase reporter; % increase over DMSO SF-1-specific signal | Steroidogenic factor 1 (Homo sapiens), Q13285;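 active means activation above the mean activation of all tested compounds plus 3 SD, cut at about 50% in these data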
Target sequence (Q13285 whole entry, looked up, the tested form may be a part): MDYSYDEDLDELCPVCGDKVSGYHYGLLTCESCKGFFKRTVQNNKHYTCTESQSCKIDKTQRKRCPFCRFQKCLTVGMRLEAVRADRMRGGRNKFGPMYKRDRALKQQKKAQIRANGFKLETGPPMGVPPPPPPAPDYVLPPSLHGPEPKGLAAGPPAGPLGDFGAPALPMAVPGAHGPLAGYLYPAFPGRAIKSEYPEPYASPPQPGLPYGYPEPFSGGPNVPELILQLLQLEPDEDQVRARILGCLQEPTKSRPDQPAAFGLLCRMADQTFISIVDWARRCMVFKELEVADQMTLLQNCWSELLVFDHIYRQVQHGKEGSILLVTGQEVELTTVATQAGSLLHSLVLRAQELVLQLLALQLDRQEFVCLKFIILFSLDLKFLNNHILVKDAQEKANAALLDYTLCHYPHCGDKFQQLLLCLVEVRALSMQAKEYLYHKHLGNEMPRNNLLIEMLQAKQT
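Material: Gal4–SF-1 LBD one-hybrid luciferase reporter in CHO-K1 cells | Amount: 4,000 cells per well | Compound dosing: 10 µM single point, 1% DMSO | Schedule: 20 h compound treatment, 37 °C | Measured by: SteadyLite luciferase luminescence | Evaluation: Percent activation versus DMSO | Control set: DMSO-treated SF-1-transfected cells as negative, DMSO-treated mock-transfected cells lacking SF-1 as background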
BAP1 inh: inhibitors of BAP1 deubiquitinase, primary screen, biochemical, Ub-AMC fluorescence, kinetic | calls only at 20 µM | recombinant BAP1, Ub-AMC hydrolysis fluorescence kinetic; active compounds read low | hit rate 0.48% among 72,000;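 active means activity remaining at or below 50% of control, provided the compound also passes the data quality filters; inactive means the rest, including low values that fail the filters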
ERa coact inh: ERα–SRC-1 coactivator interaction inhibitors, primary screen, biochemical, TR-FRET, ERα LBD, estradiol-bound; inhibition, % at 25.6 µM; TR-FRET ER-alpha LBD / SRC-1 peptide; hit rate 1.7% among 86,000; Estrogen receptor (Homo sapiens), P03372; in the data active means inhibition above about 50%
ERa SRC1 pot: enhancers of ERα–SRC-1 coactivator binding, primary screen, biochemical, TR-FRET, ERα LBD, low estradiol; hit rate 1.3% among 86,000; Estrogen receptor (Homo sapiens), P03372; TR-FRET ERalpha-LBD/SRC-Cy5 coactivator binding, 2 h; 100 = basal binding, no effect; coactivator binding (% of control), % at 25.6 µM; in the data active means activity above about 200%;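 further: binding measured in presence of low estradiol as agonist stimulus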
RORA act: activators of orphan receptor RORA, primary screen, cell-based, luminescence; CHO-K1 Gal4-RORA LBD luciferase reporter; percent increase over mock-subtracted basal signal; Nuclear receptor ROR-alpha (Homo sapiens), P35398; hit rate 1.5% among 65,000; activation, % at 10 µM;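 active means activation above the mean of all tested compounds plus 3 SD, cut at about 49% in these data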
A number is an active result; [ ] = remark or other dose. An excerpt weighted towards active compounds, which were near 5.1% of everything screened.

What do the screens show for `CCCCSc1nc2c(c(=O)[nH]c(=O)n2C)n1C(C)C`?
BAP1 inh: inactive

Results for O=c1c2c3c(sc2nc2n1CCCCC2)CCC3 ?
ERb coact inh: inactive; ERa coact inh: inactive; ERa SRC1 pot: inactive

How did CCOC(=O)CSc1nc2cc(C(=O)OC)ccc2c(=O)n1CCN1CCOCC1 do in these assays?
ERb coact inh: inactive; ERa coact inh: inactive; ERa SRC1 pot: inactive

Results for c1ccc(Cc2nnc3sc(C4COc5ccccc5O4)nn23)cc1 (configuration not stated) ?
SF1 activator: inactive; BAP1 inh: inactive; RORA act: inactive

What do the screens show for `c1cc2c(cc1C1CCCCC1)c1c3n2CCCNC3CCC1` (configuration not stated)?
ERb coact inh: inactive; ERa coact inh: inactive; ERa SRC1 pot: inactive

Results for COc1cccc2cc(-c3nc(-c4cccs4)cs3)c(=O)oc12 ?
ERb coact inh: inactive; SF1 activator: inactive; BAP1 inh: inactive; ERa coact inh: 50[fluorescence artefact?]; ERa SRC1 pot: inactive; RORA act: 55

How did CCOc1ncccc1C(=O)OCc1cc(=O)n2c(n1)sc1ccccc12 do in these assays?
ERb coact inh: 56[fluorescence artefact?]; SF1 activator: inactive; BAP1 inh: inactive; ERa coact inh: 84[fluorescence artefact?]; ERa SRC1 pot: inactive; RORA act: inactive

Results for Cc1ccc(/C=N/c2sc3c(c2C#N)CCCCC3)o1 ?
ERb coact inh: inactive; SF1 activator: 54.4; BAP1 inh: inactive; ERa coact inh: inactive; ERa SRC1 pot: inactive; RORA act: inactive

What do the screens show for `CCOC(=O)CNC(=O)c1cc(-c2ccc3c(c2)OCCO3)oc1C`?
ERb coact inh: inactive; SF1 activator: inactive; BAP1 inh: inactive; ERa coact inh: inactive; ERa SRC1 pot: inactive; RORA act: inactive

Results for Nc1cccc(N)c1NC(=O)c1ccccc1 ?
BAP1 inh: inactive

What do the screens show for `O=C(NCc1ccco1)c1ccc2ccccc2c1`?
ERb coact inh: inactive; SF1 activator: inactive; BAP1 inh: inactive; ERa coact inh: inactive; ERa SRC1 pot: inactive; RORA act: 67.5

How did Cc1cc(C)n(-c2nc3ccccc3nc2Nc2ccc3c(c2)OCO3)n1 do in these assays?
ERb coact inh: inactive; SF1 activator: inactive; BAP1 inh: inactive; ERa coact inh: inactive; ERa SRC1 pot: inactive; RORA act: inactive

How did CC(=O)C1=C(NC(=O)c2ccc(F)cc2)CC2C1C2(C)C (configuration not stated) do in these assays?
ERb coact inh: inactive; ERa coact inh: inactive; ERa SRC1 pot: inactive

Results for Nc1c(C(=O)NCCN2CCOCC2)c2nc3ccccc3nc2n1-c1ccccc1 ?
ERb coact inh: inactive; SF1 activator: inactive; ERa coact inh: inactive; ERa SRC1 pot: inactive; RORA act: inactive

What do the screens show for `O=C(NCCCCCCNC(=O)c1ccc(Br)s1)c1ccc(Br)s1`?
ERb coact inh: 58[fluorescence artefact?]; ERa coact inh: 82[fluorescence artefact?]; ERa SRC1 pot: 417

How did COc1ccc(NC(=O)Cc2nn(C)c(=O)c3ccccc23)c2ncccc12 do in these assays?
ERb coact inh: inactive; SF1 activator: inactive; BAP1 inh: inactive; ERa coact inh: inactive; ERa SRC1 pot: 217; RORA act: inactive

How did Cc1cccc(NC(=O)c2cc3ccccc3c(=O)o2)n1 do in these assays?
ERb coact inh: inactive; SF1 activator: 64.6; BAP1 inh: inactive; ERa coact inh: inactive; ERa SRC1 pot: inactive; RORA act: 57.1

What do the screens show for `Cc1cc(C)n(-c2nc(Nc3ccccc3)nc(-n3nc(C)cc3C)n2)n1`?
ERb coact inh: 55[fluorescence artefact?]; SF1 activator: inactive; ERa coact inh: 63[fluorescence artefact?]; ERa SRC1 pot: 248; RORA act: inactive

How did Cc1noc(C)c1COC(=O)c1ccc2c(c1)OCCO2 do in these assays?
ERb coact inh: inactive; SF1 activator: inactive; BAP1 inh: inactive; ERa coact inh: inactive; ERa SRC1 pot: inactive; RORA act: inactive

Results for CCc1ccc(N(C)S(=O)(=O)c2ccc3[nH]cc(C(=O)NCCN4CCOCC4)c(=O)c3c2)cc1 ?
ERb coact inh: inactive; ERa coact inh: inactive; ERa SRC1 pot: inactive

How did O=c1c2c3c(sc2nc2sc(CN4CCCCC4)cn12)CCCC3 do in these assays?
ERb coact inh: inactive; ERa coact inh: 51[fluorescence artefact?]; ERa SRC1 pot: 268[fluorescence artefact?]

How did O=C(NCCCCNC(=O)c1ccc(Cl)s1)c1ccc(Cl)s1 do in these assays?
ERb coact inh: inactive; ERa coact inh: inactive; ERa SRC1 pot: inactive

Results for O=C(CCSCCC(=O)NCc1ccco1)NCc1ccco1 ?
ERb coact inh: 57[fluorescence artefact?]; SF1 activator: inactive; BAP1 inh: inactive; ERa coact inh: 59[fluorescence artefact?]; ERa SRC1 pot: inactive; RORA act: inactive

How did CC(C(=O)O)N1C(=O)C2C3CCC(C3)C2C1=O (configuration not stated) do in these assays?
BAP1 inh: inactive

What do the screens show for `Clc1cccc2sc(N3CCCC3)nc12`?
SF1 activator: 50; BAP1 inh: inactive; RORA act: inactive

How did Cc1sc2nc(C(C)Nc3ccccc3N3CCOCC3)[nH]c(=O)c2c1C (configuration not stated) do in these assays?
ERb coact inh: inactive; SF1 activator: inactive; ERa coact inh: inactive; ERa SRC1 pot: 253.9; RORA act: inactive

Results for COC(=O)c1c(NC(=O)c2ccc(C)o2)sc2c1CCCCC2 ?
ERb coact inh: inactive; SF1 activator: 52; ERa coact inh: inactive; ERa SRC1 pot: inactive; RORA act: inactive

Results for Cc1cc(NCCCn2ccnc2)n2ncc(-c3ccc(Cl)cc3)c2n1 ?
ERb coact inh: inactive; ERa coact inh: inactive; ERa SRC1 pot: inactive

What do the screens show for `Cc1cc(NCCCN2CCOCC2)n2ncc(-c3ccc(Cl)cc3)c2n1`?
ERb coact inh: inactive; SF1 activator: 70.1; BAP1 inh: inactive; ERa coact inh: inactive; ERa SRC1 pot: inactive; RORA act: 61.7

Results for Nc1ccc(-c2nc3c(Cl)c(N)ccc3[nH]2)cc1 ?
ERb coact inh: 52.5[fluorescence artefact?]; SF1 activator: inactive; ERa coact inh: inactive; ERa SRC1 pot: inactive; RORA act: inactive

What do the screens show for `N#Cc1ccc(-c2cccnc2)nc1SCC(=O)Nc1sc2c(c1C#N)CCC2`?
ERb coact inh: 65.6; SF1 activator: inactive; ERa coact inh: 84.6; ERa SRC1 pot: inactive; RORA act: inactive

Results for COc1ccc(C(=O)c2coc3ccc(O)c(CN4CCCC4)c23)cc1 ?
ERb coact inh: inactive; SF1 activator: inactive; BAP1 inh: inactive; ERa coact inh: inactive; ERa SRC1 pot: inactive; RORA act: inactive

How did COC(=O)c1ccc(NC(=O)c2ccc3c(c2)OCO3)cc1 do in these assays?
ERb coact inh: inactive; SF1 activator: 53; BAP1 inh: inactive; ERa coact inh: inactive; ERa SRC1 pot: inactive; RORA act: inactive
